Test results: ChEMBL document CHEMBL1146087, “1,4-Benzodiazepines as inhibitors of respiratory syncytial virus” (J Med Chem, 2006)

What was measured:
[1] = tested on: Respiratory syncytial virus; test: Antiviral activity against RSV RSS in Hep2 cells by whole cell XTT assay; assay type: functional, organism-based; conditions: human respiratory syncytial virus, HEp-2
Method in brief: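 Primary whole-cell assay with XTT read-out of infected cells. Parallel cultures without virus were run to measure compound cytotoxicity. IC50 values were derived.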

HEp-2 = test: Cytotoxicity against Hep2 cell at 50 uM; assay type: functional, cell-based; conditions: Homo sapiens
Method in brief: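 Run alongside the whole-cell antiviral XTT assay, without virus, to measure compound toxicity to the cells. The read-out is XTT.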

[2] = Cmax in Sprague-Dawley rat at 20 mg/kg, po; assay type: ADME, organism-based; design: dose 20 mg/kg, route oral; conditions: in vivo
[3] = Tmax in Sprague-Dawley rat at 20 mg/kg, po; assay type: ADME, organism-based; design: dose 20 mg/kg, route oral; conditions: in vivo
[4] = Half life in Sprague-Dawley rat at 20 mg/kg, po; assay type: ADME, organism-based; design: dose 20 mg/kg, route oral; conditions: in vivo
[5] = Apparent oral clearance in Sprague-Dawley rat at 20 mg/kg, po; assay type: ADME, organism-based; design: dose 20 mg/kg, route oral; conditions: in vivo
Rattus norvegicus = test: Volume of distribution in Sprague-Dawley rat at 20 mg/kg, po; assay type: ADME, organism-based; design: dose 20 mg/kg, route oral; conditions: in vivo
[6] = Oral bioavailability in Sprague-Dawley rat at 2 mg/kg, po; assay type: ADME, organism-based; conditions: in vivo
[7] = Volume of distribution in Sprague-Dawley rat at 2 mg/kg, iv; assay type: ADME, organism-based; design: dose 2 mg/kg, route intravenous; conditions: in vivo, read-out: Vdss
[8] = Cmax in Sprague-Dawley rat at 2 mg/kg, iv; assay type: ADME, organism-based; design: dose 2 mg/kg, route intravenous; conditions: in vivo
[9] = Cmax in Sprague-Dawley rat at 2 mg/kg, po; assay type: ADME, organism-based; design: dose 2 mg/kg, route oral; conditions: in vivo
[10] = Tmax in Sprague-Dawley rat at 2 mg/kg, iv; assay type: ADME, organism-based; design: dose 2 mg/kg, route intravenous; conditions: in vivo
[11] = Tmax in Sprague-Dawley rat at 2 mg/kg, po; assay type: ADME, organism-based; design: dose 2 mg/kg, route oral; conditions: in vivo
[12] = Half life in Sprague-Dawley rat at 2 mg/kg, iv; assay type: ADME, organism-based; design: dose 2 mg/kg, route intravenous; conditions: in vivo
[13] = Clearance in Sprague-Dawley rat at 2 mg/kg, iv; assay type: ADME, organism-based; design: dose 2 mg/kg, route intravenous; conditions: in vivo

SMILES | IC50 [1] [µM] | Activity (HEp-2) | other results
COc1ccccc1C(=O)NC1N=C(c2cccc(C(F)(F)F)c2)c2ccccc2NC1=O (stereo unspecified) | 16.7 | Not toxic | 
O=C(NC1N=C(c2ccccc2)c2ccccc2NC1=O)c1ccc(N2CCOCC2)cc1Cl (stereo unspecified) | 3.4 | Not toxic | 
O=C(NC1N=C(c2ccccc2)c2ccccc2NC1=O)c1ccccc1OC(F)(F)F (stereo unspecified) | 14.4 | Not toxic | 
COc1ccccc1C(=O)NC1N=C(c2ccccc2)c2ccc(C)cc2NC1=O (stereo unspecified) | 19.2 | Not toxic | 
O=C(NC1N=C(C2CCCCC2)c2ccccc2NC1=O)c1ccco1 (stereo unspecified) | > 50 | Not toxic | 
COc1cc([N+](=O)[O-])ccc1C(=O)N(C)C1N=C(c2ccccc2)c2ccccc2NC1=O (stereo unspecified) | 25.1 | Not toxic | 
O=C(NC1N=C(c2ccccc2)c2ccccc2NC1=O)c1cccc(OC(F)(F)F)c1 (stereo unspecified) | 14.6 | Not toxic | 
CNc1ccccc1C(=O)NC1N=C(c2ccccc2)c2ccccc2NC1=O (stereo unspecified) | 9.6 | Not toxic | 
CN1C(=O)C(NC(=O)Nc2ccccc2F)N=C(c2ccccc2)c2ccccc21 (stereo unspecified) | > 50 | Not toxic | 
COc1ccc(CNC2N=C(c3ccccc3)c3ccccc3NC2=O)cc1 (stereo unspecified) |  | Not toxic | 
COc1ccc(C2=NC(NC(=O)c3ccccc3OC)C(=O)Nc3ccccc32)cc1 (stereo unspecified) | > 50 | Not toxic | 
CC(C)C(=O)NC1N=C(c2ccccc2)c2ccccc2NC1=O (stereo unspecified) | 9.5 | Not toxic | 
CC(C)(C)C(=O)NC1N=C(c2ccccc2)c2ccccc2NC1=O (stereo unspecified) | 16.7 | Not toxic | 
O=C(NC1N=C(c2ccccc2)c2ccccc2NC1=O)c1ccc([N+](=O)[O-])cc1 (stereo unspecified) | 6.7 | Not toxic | 
COc1cc2c(cc1OC)C(c1ccccc1)=NC(NC(=O)c1ccccc1OC)C(=O)N2 (stereo unspecified) | > 50 | Not toxic | 
COc1cc(Cl)ccc1C(=O)NC1N=C(c2ccccc2)c2ccccc2NC1=O (stereo unspecified) | 5.9 | Not toxic | Cmax [2]: 273 ng/mL; Tmax [3]: 60 min; half-life [4]: 162 min; CL/F [5]: 288 mL/min/kg; Vdss (Rattus norvegicus): 98.3 L/kg
CCN(CC)C1N=C(c2ccccc2)c2ccccc2NC1=O (stereo unspecified) | > 50 | Not toxic | 
O=C(NC1N=C(c2ccccc2)c2ccccc2NC1=O)c1cccs1 (stereo unspecified) | 5.6 | Not toxic | 
COc1cccc(C2=NC(NC(=O)c3ccccc3OC)C(=O)Nc3ccccc32)c1 (stereo unspecified) | > 50 | Not toxic | 

SMILES | IC50 [1] [µM] | Activity (HEp-2) | other results
O=C1Nc2ccccc2C(c2ccccc2)=NC1N1CCOCC1 (stereo unspecified) | > 50 | Not toxic | 
O=C1Nc2ccccc2C(c2ccccc2)=NC1NC(=O)N1CCOCC1 (stereo unspecified) | 9.7 | Not toxic | 
O=C(NC1N=C(c2ccccc2)c2ccc(Cl)cc2NC1=O)c1cccs1 (stereo unspecified) | 26.7 | Not toxic | 
COc1ccccc1C(=O)NC1N=C(c2ccccc2)c2cc(Cl)ccc2NC1=O (stereo unspecified) | 6.1 | Not toxic | 
O=C(NC1N=C(c2ccccc2)c2ccccc2NC1=O)c1ccccc1C1CCCCC1 (stereo unspecified) | > 50 | Not toxic | 
COc1ccc(C(=O)NC2N=C(C)c3ccccc3NC2=O)cc1 (stereo unspecified) | > 50 | Not toxic | 
COc1ccc2c(c1)C(c1ccccc1)=NC(NC(=O)c1ccccc1OC)C(=O)N2 (stereo unspecified) | > 50 | Not toxic | 
COc1cc([N+](=O)[O-])ccc1C(=O)NC1N=C(c2ccccc2)c2ccccc2N(C)C1=O (stereo unspecified) | > 50 | Not toxic | 
O=C(NC1N=C(c2ccccc2)c2ccccc2NC1=O)c1ccccc1 (stereo unspecified) | 5.5 | Not toxic | 
O=C(NC1N=C(c2ccccc2)c2ccccc2NC1=O)C1CCCCC1 (stereo unspecified) |  | Not toxic | 
CCOc1ccccc1C(=O)NC1N=C(c2ccccc2)c2ccccc2NC1=O (stereo unspecified) | 3.6 | Not toxic | 
COc1ccc(F)cc1C(=O)NC1N=C(c2ccccc2)c2ccccc2NC1=O (stereo unspecified) | 1.5 | Not toxic | Cmax [2]: 10.3 ng/mL; Tmax [3]: 200 min; CL/F [5]: 981 mL/min/kg
O=C(NC1N=C(c2ccccc2)c2ccccc2NC1=O)c1cccc(C(F)(F)F)c1 (stereo unspecified) | 7.5 | Not toxic | 
O=C(NC1N=C(c2cccc(C(F)(F)F)c2)c2ccccc2NC1=O)c1ccco1 (stereo unspecified) | 18.8 | Not toxic | 
Cc1cc(C(=O)NC2N=C(c3ccccc3)c3ccccc3NC2=O)oc1C (stereo unspecified) | 2.8 | Not toxic | 
O=C(NC1N=C(c2ccccc2)c2ccccc2NC1=O)c1ccccc1CN1CCOCC1 (stereo unspecified) | 20.7 | Not toxic | 
O=C1Nc2ccccc2C(c2ccccc2)=NC1NC(=O)C1CCCO1 (stereo unspecified) | 17.4 | Not toxic | 
COc1ccccc1C(=O)NC1N=C(c2ccccc2)c2ccccc2NC1=O (stereo unspecified) | 2.3 | Not toxic | bioavailability [6]: 4%; Vd [7]: 2.4 L/kg; Cmax [8]: 798 ng/mL; Cmax [9]: 19.3 ng/mL; Tmax [10]: 4.8 min; Tmax [11]: 48 min; half-life [12]: 24 min; clearance [13]: 71.2 mL/min/kg
COc1ccc(C(=O)NC2N=C(c3ccccc3)c3ccccc3NC2=O)c(OC)c1 (stereo unspecified) | 2.1 | Not toxic | 

SMILES | IC50 [1] [µM] | Activity (HEp-2) | other results
COc1ccccc1CNC1N=C(c2ccccc2)c2ccccc2NC1=O (stereo unspecified) | 27.3 | Not toxic | 
O=C(Nc1ccccc1F)NC1N=C(C2CCCCC2)c2ccccc2NC1=O (stereo unspecified) | > 50 | Not toxic | 
O=C(NC1N=C(c2cccc(Cl)c2)c2ccccc2NC1=O)c1ccco1 (stereo unspecified) | 6.9 | Not toxic | 
COc1cccc(C(=O)NC2N=C(c3ccccc3)c3ccccc3NC2=O)c1 (stereo unspecified) | 6.6 | Not toxic | 
COc1ccccc1C(=O)NC1N=C(c2ccccc2F)c2cc(Cl)ccc2NC1=O (stereo unspecified) | 26.2 | Not toxic | 
CN1CCN(C(=O)NC2N=C(c3ccccc3)c3ccccc3NC2=O)CC1 (stereo unspecified) | 9.3 | Not toxic | 
COc1cc(S(C)(=O)=O)ccc1C(=O)NC1N=C(c2ccccc2)c2ccccc2NC1=O (stereo unspecified) | 2 | Not toxic | 
COc1ccccc1C(=O)NC1N=C(c2ccc(C(F)(F)F)cc2)c2ccccc2NC1=O (stereo unspecified) | > 50 | Not toxic | 
O=C(NC1N=C(c2ccccc2F)c2cc(Cl)ccc2NC1=O)c1ccco1 (stereo unspecified) | 41.3 | Not toxic | 
O=C(NC1N=C(c2ccccc2)c2ccccc2NC1=O)c1ccco1 (stereo unspecified) | 3.2 | Not toxic | 
COc1ccc(C(=O)NC2N=C(c3ccccc3)c3ccccc3NC2=O)cc1 (stereo unspecified) | 3.6 | Not toxic | 
O=C(NC1N=C(c2ccc(C(F)(F)F)cc2)c2ccccc2NC1=O)c1ccco1 (stereo unspecified) | > 50 | Not toxic | 
COc1ccccc1C(=O)NC1N=C(c2ccc(F)cc2)c2ccccc2NC1=O (stereo unspecified) | 16.5 | Not toxic | 
CCCOc1ccccc1C(=O)NC1N=C(c2ccccc2)c2ccccc2NC1=O (stereo unspecified) | 40.2 | Not toxic | 
CN(C)c1ccccc1C(=O)NC1N=C(c2ccccc2)c2ccccc2NC1=O (stereo unspecified) | 4.8 | Not toxic | 
O=C(NC1N=C(c2ccccc2)c2ccccc2NC1=O)c1cccc([N+](=O)[O-])c1 (stereo unspecified) | 7.4 | Not toxic | 
CCN(CC)C(=O)NC1N=C(c2ccccc2)c2ccccc2NC1=O (stereo unspecified) | 20.7 | Not toxic | 
O=C(Nc1ccccc1F)OC1N=C(c2ccccc2)c2ccccc2NC1=O (stereo unspecified) | 16.1 | Not toxic | 
